# This is a sample that favours compounds with a hit; in the whole collection about 1.8% have one here.
# Rpn11 inh = Rpn11 (PSMD14) deubiquitinase inhibitors, primary screen, biochemical, fluorescence polarization, uHTS; 26S proteasome non-ATPase regulatory subunit 14 (Homo sapiens), O00487; calls only at 20 µM; 360,000 tested, 0.59% active; human 26S proteasome, Ub4-pepOG fluorescence polarization; 20S core pre-blocked with epoxomicin;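 active = inhibition at 20 µM, scaled to each plate's controls, above about 33%, limit read from the data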
# HNF4A DNA FP = change in binding of human HNF4A to DNA, primary screen, biochemical, fluorescence polarization, FITC-DNA. 1 h. activity change, % at 10 µM. 360,000 tested, 0.3% active. AID 1224865, 2016; in the data active = activity change above about 30%, passing the limit was not always enough
# UBC9 SUMO inh = inhibitors of in vitro SUMOylation cascade, primary screen, biochemical, HTRF, uHTS; AID 2006, 2009; 290,000 tested, 0.36% active; inhibition, % at 35 µM; SUMO-conjugating enzyme UBC9 (Homo sapiens), P63279; HTRF SUMOylation assay, SAE1/SAE2 + UBC9; in the data active = inhibition above about 50%, passing the limit was not always enough
# Target sequence (P63279 whole entry, looked up): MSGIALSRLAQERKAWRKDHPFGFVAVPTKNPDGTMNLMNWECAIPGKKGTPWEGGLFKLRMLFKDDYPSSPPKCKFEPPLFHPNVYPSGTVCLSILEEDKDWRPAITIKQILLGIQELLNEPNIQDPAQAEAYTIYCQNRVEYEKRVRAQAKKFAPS
# TPT1 inh = Candida albicans TPT1 enzyme inhibitors, primary screen, biochemical, fluorescence polarization. 300,000 tested, 0.81% active. inhibition, % at 5 µM. recombinant caTPT1, FP RNA substrate dephosphorylation;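 active = inhibition above the mean of all tested compounds plus 3 SD, set per screening campaign, cut at about 24% in these data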;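 note: plate controls were DMSO alone for no effect and ferristatin control at 100 nM for full effect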
# SENP1 inh = human SENP1 catalytic domain inhibitors, primary screen, biochemical, FRET, uHTS. recombinant SENP1 catalytic domain, CyPet-SUMO1-YPet FRET cleavage. AID 624204, 2012. inhibition, % at 10 µM. Sentrin-specific protease 1 (Homo sapiens), Q9P0U3. 360,000 tested, 0.21% active;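 active = inhibition at least 30% at 10 µM, raw YFP signal under a set limit, fluorescence ratio 0.5 to 1.5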;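 note: 0% = enzyme with DMSO and 100% = no enzyme wells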
# Target sequence (Q9P0U3 419-644 limits assumed): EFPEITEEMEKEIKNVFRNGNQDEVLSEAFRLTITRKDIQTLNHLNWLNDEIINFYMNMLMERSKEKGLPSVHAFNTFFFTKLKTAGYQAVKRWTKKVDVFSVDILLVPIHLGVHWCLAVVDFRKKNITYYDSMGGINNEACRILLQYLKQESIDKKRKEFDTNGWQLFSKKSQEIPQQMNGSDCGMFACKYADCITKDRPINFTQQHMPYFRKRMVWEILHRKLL
#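 Test system: human SENP1 catalytic domain; medium: Tris pH 8 buffer plus EDTA, NaCl, BME, BSA, NP40, catalase; incubation: 50 min reaction at room temperature; technique: FRET, CFP and YFP emission; controls: no-enzyme low control and enzyme-plus-DMSO high control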
# CSN deneddyl inh = inhibitors of CSN-mediated cullin deneddylation, primary screen, biochemical, fluorescence polarization, uHTS. Purified CSN, SCF-Nedd8-OG deneddylation. 360,000 tested, 0.38% active. inhibition, % at 12.5 µM. COP9 signalosome complex subunit 5 (Homo sapiens), Q92905;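 active = pattern-corrected inhibition above about 35%, with an unprinted fluorescence ratio check between 0.5 and 1.5, limit read from the data, passing the limit was not always enough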;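 note: 0% = enzyme with substrate and 100% = substrate without enzyme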
#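 Detection – fluorescence polarization · System – HEK293T-derived human Csn5 enzyme · Controls – substrate-only high control, full reaction low control · Timing – 90 min, room temperature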
# An asterisk follows results filed as active; i = inactive; / = no result given; + = active, no number.
SMILES,Rpn11 inh,HNF4A DNA FP,UBC9 SUMO inh,TPT1 inh,SENP1 inh,CSN deneddyl inh
CC(C)NNC(=O)c1ccncc1,i,1,5,-2,-1,0
Cc1csc(CNc2ncnc3ccc(-c4ccccc4Cl)cc23)c1,i,1,/,/,1,-3
Cc1ccc(-n2nc(-c3ccco3)cc2C(=O)O)cc1,i,-45,2,2,-4,38*
O=C1OC(c2cccs2)=N/C1=C\c1ccc(-c2ccccc2Cl)o1,+,17,8,/,-7,23
Cc1ccc2cc(/C=N/NC(=O)CN3CCOCC3)c(Cl)nc2c1,i,-3,-9,-5,-13,-1
N#C/C(=C(/O)COC(=O)CSc1ccc(Cl)cc1)c1nc2ccccc2[nH]1,i,0,3,8,-60,7
CCc1nc(N)c(C#N)c(-c2ccc(F)cc2)c1C,i,-3,12,-5,0,-2
Cc1nn(-c2ccccc2)c2c1C(c1c(C)[nH]c(C#N)c1C)C(C#N)=C(N)O2 (stereo not given),i,0,75*,-1,-4,5
COc1ccc(NC(=S)NCCc2ccc(Cl)cc2)c(OC)c1,i,-2,13,-1,1,3
O=S(=O)(c1ccc(NC(=S)N/N=C/c2ccc(Oc3ccccc3)cc2)cc1)N1CCOCC1,i,-1,-1,-2,-3,-5
Cc1nn(CC(=O)N/N=C/c2ccc3c(c2)OCO3)c(C)c1Br,i,-2,50*,2,4,-2
O=C(/C=C/c1cc[n+](CC(=O)c2ccc3cccc4c3c2CC4)cc1)c1ccc2cccc3c2c1CC3,+,178,32,49*,-35,113*
COc1ccc(-c2cc(N3CCCC3)n3ncnc3n2)cc1,i,-6,14,-4,-3,4
CCOC(=O)C1=CCC(c2ccccc2)N(S(=O)(=O)c2ccccc2C)C1 (stereo not given),i,4,/,/,2,92*
N=C1S/C(=C\c2cccc3ccccc23)C(=O)N1c1ccc(F)cc1,i,1,63*,3,0,0
C=CCN=C1CC(C)(C)CC(=O)/C1=C(\O)CCCN1C(=O)c2ccccc2C1=O,i,0,7,-4,0,-3
CCc1ccccc1NC(=O)CN1CCN(C(=O)CNC(=O)Cc2cccc3ccccc23)CC1,i,34*,/,/,0,4
Cc1ccc(Nc2ncc(C(=O)NCCCN3CCN(C)CC3)c3ccccc23)cc1Cl,i,5,14,-4,-2,2
CCCN1CCC(NC(=O)Nc2ccc(Br)cc2)CC1,i,0,12,-1,1,2
Cc1noc(/C=C/c2ccco2)c1S(=O)(=O)N1CCC(C(=O)N2c3ccccc3CC2C)CC1 (stereo not given),i,44*,12,7,15,18
COc1ccc(S(=O)(=O)N2CCOCC2)cc1NC(=O)CN1CCCC1,i,1,24,3,2,2
COc1cc(CNCCc2ccccc2)ccc1OCC(=O)NC(C)(C)C,i,0,22,0,1,106*
CNC(=O)COC(=O)c1cc(-c2ccco2)nc2ccccc12,i,-19,63*,-21,-21,22
Clc1ccccc1-c1nnc2sc(CCc3ccccc3)nn12,i,-5,-8,0,1,-4
O=C(Nc1ccc(F)cc1F)c1cc(-c2ccco2)nc2ccccc12,i,5,17,7,0,5
SMILES,Rpn11 inh,HNF4A DNA FP,UBC9 SUMO inh,TPT1 inh,SENP1 inh,CSN deneddyl inh
Cc1ccc(CNC(=O)c2nnn(CC(=O)Nc3cccc(C)c3C)c2N)cc1,i,-3,12,-1,1,36*
O=C(O)c1ccc(-n2c(-c3cc(-c4ccco4)[nH]n3)n[nH]c2=S)cc1,i,-18,37,5,2,42*
COc1cc(NS(=O)(=O)c2ccc(Br)cc2)c(OC)cc1NC(=O)c1ccco1,/,68*,2,5,-4,7
CCc1ccc(NC(=S)Nc2cccc3cnccc23)cc1,i,-1,96,1,-7,38*
CC(C)CCNc1nnnc2c1sc1nc(N3CCOCC3)c3c(c12)CC(C)(C)SC3,i,-1,-18,3,-42,60*
CCCSc1nnc(-c2c[nH]c3ccccc23)n1C,i,-2,4,1,4,-5
Nc1nc(C(F)(F)F)cc(=O)[nH]1,i,4,7,-2,0,0
CC(=O)Oc1cc(O)c2c(=O)c(OC(C)=O)c(-c3ccc(OC(C)=O)c(OC(C)=O)c3)oc2c1,i,-3,/,3,51*,5
COc1ccc(NC(=O)/C(=C\c2ccncc2)NC(=O)c2ccccc2)cc1,i,-3,-5,-1,0,50*
CN1C(=O)/C(=C/c2cccc(Cl)c2)Sc2ccc(C(=O)NCc3cccnc3)cc21,i,3,-2,-3,-6,-5
Cc1ccc(C(=O)N2CCN(c3ccc4c(c3)C3CC4CCN3C(=O)OCc3ccccc3)CC2)cc1 (stereo not given),i,4,/,/,-1,-4
C[N+]1=C(/C=C/Nc2ccccc2Cl)C(C)(C)c2ccccc21,i,6,-9,-4,-28,5
O=C(O)CCN1C(=O)/C(=C\c2ccc(-c3nc4ccccc4s3)o2)SC1=S,+,45*,34,41*,-20,i
COC(=O)c1c(NC(=O)CN2C(=O)NC3(CCC(C)CC3)C2=O)sc2c1CCC2 (stereo not given),i,-5,/,/,-4,-4
O=c1ccc(-c2ccc(S(=O)(=O)Nc3cccc(F)c3)o2)n[nH]1,i,-5,16,-2,1,-4
CCOc1cc(C2C(C#N)=C(N)SC(N)=C2C#N)ccc1OCCN1CCOCC1,i,4,4,46*,-44,6
Cc1c(C)c2cc(Cl)c(O)c(CN3CCN(C)CC3)c2oc1=O,i,-2,52*,0,-61,-1
Cc1cc(C)n(CC(=O)N/N=C/c2ccc3c(c2)OCO3)n1,i,2,10,2,2,-1
C/C(CC(=O)N1CCN(C=O)CC1)=N\NC(=O)c1cc2ccccc2cc1O,i,-1,65*,0,-17,0
